Results as given in ChEMBL document CHEMBL1671844, “Structure guided development of potent reversibly binding penicillin binding protein inhibitors” (ACS Med Chem Lett, 2011).

Target: D-alanyl-D-alanine carboxypeptidase (Actinomadura sp. R39) (UniProt P39045)
Assay: Inhibition of Actinomadura R39 PBP assessed as residual activity at 100 uM after 60 mins
Method in brief: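 Percentage residual activity of R39 measured with compound at 100 μM, in triplicate.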

Chain of D-alanyl-D-alanine carboxypeptidase (Actinomadura sp. R39) (P39045 whole entry): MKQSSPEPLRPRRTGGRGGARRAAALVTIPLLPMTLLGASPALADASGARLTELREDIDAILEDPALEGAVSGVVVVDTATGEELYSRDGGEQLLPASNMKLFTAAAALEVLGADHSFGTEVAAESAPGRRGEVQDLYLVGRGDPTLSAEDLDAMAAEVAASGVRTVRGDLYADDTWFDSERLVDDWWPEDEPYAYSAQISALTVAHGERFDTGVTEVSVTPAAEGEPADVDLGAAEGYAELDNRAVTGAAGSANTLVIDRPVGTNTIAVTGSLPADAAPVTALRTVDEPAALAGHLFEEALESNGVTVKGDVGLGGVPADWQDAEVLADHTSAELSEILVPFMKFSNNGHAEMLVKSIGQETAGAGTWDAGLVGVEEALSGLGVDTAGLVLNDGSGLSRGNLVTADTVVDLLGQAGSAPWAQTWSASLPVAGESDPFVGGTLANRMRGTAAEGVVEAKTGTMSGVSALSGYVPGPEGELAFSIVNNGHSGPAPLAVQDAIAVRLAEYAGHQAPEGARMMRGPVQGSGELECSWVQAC

| SMILES | Activity [%] |
| --- | --- |
| C[C@@H](NC(=O)c1ccccc1NS(=O)(=O)c1ccccc1)B(O)O | 3 |
| C[C@H](NC(=O)c1c(F)cccc1F)B(O)O | 3 |
| C[C@@H](NC(=O)c1c(Cl)cccc1Cl)B(O)O | 3 |
| C[C@@H](NC(=O)c1c(F)cccc1-c1ccccc1)B(O)O | 0 |
| C[C@@H](NC(=O)c1ccccc1Cc1ccccc1)B(O)O | 5 |
| C[C@@H](NC(=O)c1ccccc1C(=O)c1ccc2ccccc2c1)B(O)O | 0 |
| C[C@@H](NC(=O)c1ccccc1-c1ccccc1)B(O)O | 5 |
| C[C@@H](NC(=O)c1ccc2sccc2c1)B(O)O | 8 |
| C[C@@H](NC(=O)c1ccc2ccccc2c1)B(O)O | 19 |
| C[C@@H](NC(=O)c1c(F)cccc1F)B(O)O | 0 |
| CC(C)c1ccccc1C(=O)N[C@H](C)B(O)O | 36 |
| C[C@@H](NC(=O)c1ccccc1C(c1ccccc1)c1ccccc1)B(O)O | 1 |
| C[C@H](NC(=O)c1ccccc1Cc1ccccc1)B(O)O | 16 |

Target: D-alanyl-D-alanine carboxypeptidase (Actinomadura sp. R39, UniProt P39045)
Sequence (P39045 whole entry): as above
Assay: Inhibition of Actinomadura R39 PBP after 60 mins

| SMILES | IC50 [nM] | Ki [nM] |
| --- | --- | --- |
| C[C@@H](NC(=O)c1ccccc1NS(=O)(=O)c1ccccc1)B(O)O | 370 |  |
| C[C@H](NC(=O)c1c(F)cccc1F)B(O)O | 3300 |  |
| C[C@@H](NC(=O)c1c(Cl)cccc1Cl)B(O)O | 4200 |  |
| C[C@@H](NC(=O)c1c(F)cccc1-c1ccccc1)B(O)O | 270 |  |
| C[C@@H](NC(=O)c1ccccc1Cc1ccccc1)B(O)O | 1800 |  |
| C[C@@H](NC(=O)c1ccccc1C(=O)c1ccc2ccccc2c1)B(O)O | 80 | 105 |
| C[C@@H](NC(=O)c1ccccc1-c1ccccc1)B(O)O | 1310 |  |
| C[C@@H](NC(=O)c1ccc2sccc2c1)B(O)O | 2200 |  |
| C[C@@H](NC(=O)c1ccc2ccccc2c1)B(O)O | 14000 |  |
| C[C@@H](NC(=O)c1c(F)cccc1F)B(O)O | 500 |  |
| CC(C)c1ccccc1C(=O)N[C@H](C)B(O)O | 59000 |  |
| C[C@@H](NC(=O)c1ccccc1C(c1ccccc1)c1ccccc1)B(O)O | < 80 | 63 |
| C[C@H](NC(=O)c1ccccc1Cc1ccccc1)B(O)O | 7200 |  |
